The record followed here is ChEMBL document CHEMBL1153883, “Cytotoxic, antioxidant activities and structure activity relationship of some newly synthesized terpenoidal oxaliplatin analogs” (Eur J Med Chem, 2009).

Molecules are shown by their SMILES.

Data set [1] is described as follows: Antioxidant activity assessed as superoxide anion scavenging activity by NBT reduction method relative to Vitamin C. Also on record: concentration or dose not given beside the values. It counts as functional.
Data set [2] relates to HT-29. In words: Cytotoxicity against human HT-29 cells at 100 ug/ml after 48 hrs by neutral red assay. It counts as functional. The gist of the method: (§1)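 HT-29 cells (Korean Cell Line Bank) were kept in DMEM with 10% FBS, penicillin and streptomycin at 37 °C under 5% CO2. Cells in 96-well plates were exposed to compounds for 12–48 h. The medium was replaced with fresh medium for neutral red uptake. Dye was extracted with 50% ethanol containing 50 mM sodium citrate (pH 4.2), and absorbance was read at 510 nm after 20 min.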

Data set [3] deals with HT-29. The data set can be described thus: Cytotoxicity against human HT-29 cells at 150 ug/ml after 12 hrs by neutral red assay. It counts as functional. The method, boiled down:
as §1

Data set [4] deals with HT-29. The data set can be described thus: Cytotoxicity against human HT-29 cells at 100 ug/ml after 12 hrs by neutral red assay. It counts as functional. The gist of the method: as §1
Data set [5] relates to HT-29. The data set can be described thus: Cytotoxicity against human HT-29 cells at 100 ug/ml after 24 hrs by neutral red assay. It counts as functional. The method, boiled down:
as §1

Data set [6] has as its system HT-29. The data set can be described thus: Cytotoxicity against human HT-29 cells at 50 ug/ml after 12 hrs by neutral red assay. It counts as functional. The method, boiled down: as §1
The nature of data set [7]: Antioxidant activity assessed as superoxide anion scavenging activity by NBT reduction method. It counts as functional. Also on record: concentration or dose not given beside the values. The gist of the method: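 Superoxide was generated by […]xanthine oxidase. Sample in 100 mM phosphate buffer (pH ~7.0) with xanthine oxidase (1.65 × 10^-2 units/ml) and NBT at 25 °C. The reaction was started by adding xanthine and followed by NBT reduction absorbance. Scavenging % was calculated from the absorbance increase with sample versus without sample (control).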

For data set [8], the system named is HT-29. The data set can be described thus: Cytotoxicity against human HT-29 cells at 50 ug/ml after 24 hrs by neutral red assay. It counts as functional. The method, boiled down:
as §1

Data set [9] deals with HT-29. In words: Cytotoxicity against human HT-29 cells at 150 ug/ml after 24 hrs by neutral red assay. It counts as functional. The method, boiled down:
as §1

For data set [10], the system named is HT-29. In words: Cytotoxicity against human HT-29 cells at 50 ug/ml after 48 hrs by neutral red assay. It counts as functional. The method, boiled down:
as §1

Data set [11] can be described thus: Acute toxicity in Albino rat. To be noted: in vivo. It counts as organism-based.

With `COC(=O)[C@@]1(C)CC[C@]2(C)CC[C@]3(C)C(=CC(=O)[C@@H]4[C@@]5(C)C[C@H](N=[N+]=[N-])[C@@H](N=[N+]=[N-])C(C)(C)[C@@H]5CC[C@]43C)[C@@H]2C1`, the Activity in data set [1] is 1.51%; in the data set with HT-29 [2] it was 52%; with HT-29 [3], 55%; with HT-29 [4], 42%; in the data set on HT-29 [5], 46%; with HT-29 [6], 29%. Further, the Activity in data set [7] came out at 68.1%; with HT-29 [8], 31%; in the data set with HT-29 [9], 60%; with HT-29 [10], 36%. The compound further came in with an LD50 in data set [11] of 898 mg/kg.
On to `O=C1O[C@H]([C@@H](O)CO)C(O)=C1O`, for which the Activity in data set [1] came to 1%; in [7], 45%.
As for `COC(=O)[C@@]1(C)CC[C@]2(C)CC[C@]3(C)C(=CC(=O)[C@@H]4[C@@]5(C)C[C@H](N)[C@@H](N)C(C)(C)[C@@H]5CC[C@]43C)[C@@H]2C1`, the Activity worked out at 1.56% in [1]; 58% in the data set with HT-29 [2]; 65% in the data set with HT-29 [3]; 48% with HT-29 [4]; 50% in the data set with HT-29 [5]; 40% in the data set on HT-29 [6]. For the same compound, the Activity in data set [7] was 70.1%; with HT-29 [8], 43%; with HT-29 [9], 70%; in the data set with HT-29 [10] it was 45%. Besides, the median lethal dose (LD50) in [11] was found to be 893 mg/kg.
`COC(=O)[C@]12CC[C@@H](C)[C@H](C)[C@H]1C1=CC[C@@H]3[C@@]4(C)C[C@@H](N)[C@H](N)C(C)(C)[C@@H]4CC[C@@]3(C)[C@]1(C)CC2`: the Activity was determined as 1.65% in data set [1]; 62% in the data set with HT-29 [2]; 70% with HT-29 [3]; 56% in the data set with HT-29 [4]; 60% with HT-29 [5]; 44% with HT-29 [6]. The Activity stood at 74.2% in data set [7], 47% in the data set on HT-29 [8], 75% with HT-29 [9] and 50% in the data set with HT-29 [10]. The median lethal dose (LD50) in data set [11] was found to be 836 mg/kg.
In the case of `CC1(C)[C@H](O)[C@@H](O)C[C@]2(C)[C@H]3C(=O)C=C4[C@@H]5C[C@@](C)(C(=O)O)CC[C@]5(C)CC[C@@]4(C)[C@]3(C)CC[C@@H]12`, the LD50 in [11] came to 656 mg/kg.
`COC(=O)[C@]12CC[C@@H](C)[C@H](C)[C@H]1C1=CC[C@@H]3[C@@]4(C)C[C@@H](N=[N+]=[N-])[C@H](N=[N+]=[N-])C(C)(C)[C@@H]4CC[C@@]3(C)[C@]1(C)CC2`: the Activity in data set [1] came out at 1.54%; in the data set on HT-29 [2] it was 55%; in the data set with HT-29 [3], 61%; in the data set on HT-29 [4], 44%; in the data set with HT-29 [5], 48%; with HT-29 [6], 33%. In addition, the Activity in data set [7] was 69.1%; in the data set on HT-29 [8], 35%; in the data set on HT-29 [9], 66%; in the data set on HT-29 [10], 40%. For the same compound, the LD50 in data set [11] was determined as 825 mg/kg.
As to `COC(=O)[C@]12CC[C@@H](C)[C@H](C)[C@H]1C1=CC[C@@H]3[C@@]4(C)C[C@@H](O)[C@H](O)C(C)(C)[C@@H]4CC[C@@]3(C)[C@]1(C)CC2` [COROSOLIC ACID METHYL ESTER], the Activity amounted to 1.51% in data set [1]; 50% in the data set with HT-29 [2]; 53% in the data set on HT-29 [3]; 40% with HT-29 [4]; 44% in the data set on HT-29 [5]; 22% in the data set with HT-29 [6]. In addition, the Activity in data set [7] came out at 68%; with HT-29 [8], 29%; with HT-29 [9], 58%; with HT-29 [10], 35%. This compound also had a median lethal dose (LD50) in data set [11] of 818 mg/kg.
`C[C@H]1[C@H](C)CC[C@]2(C(=O)O)CC[C@]3(C)C(=CC[C@@H]4[C@@]5(C)C[C@@H](O)[C@H](O)C(C)(C)[C@@H]5CC[C@]43C)[C@H]12` [COROSOLIC ACID] came in with an LD50 in data set [11] of 816 mg/kg.
As for `COC(=O)[C@@]1(C)CC[C@]2(C)CC[C@]3(C)C(=CC(=O)[C@@H]4[C@@]5(C)C[C@H](O)[C@@H](O)C(C)(C)[C@@H]5CC[C@]43C)[C@@H]2C1`, the Activity in data set [1] came out at 1.45%; with HT-29 [2] it was 42%; in the data set on HT-29 [3] it was 40%; in the data set with HT-29 [4], 39%; with HT-29 [5], 41%; in the data set on HT-29 [6], 19%. Besides, the Activity came out at 65.1% in data set [7], 21% in the data set with HT-29 [8], 52% with HT-29 [9] and 33% in the data set on HT-29 [10]. This compound yielded an LD50 in [11] of 793 mg/kg.

By LD50 is commonly meant the dose expected to kill half of the subjects tested.
